In ChEMBL document CHEMBL4229550, “An antimycobacterial pleuromutilin analogue effective against dormant bacilli” (Bioorg Med Chem, 2018):
Values after ≈ are worked out from the molar mass of the structure shown.

Assays:
[1] = system: Mycobacterium tuberculosis; test: Antibacterial activity against non-replicating Mycobacterium tuberculosis H37Rv harboring pFCA-luxAB preincubated for 10 days under anaerobic condition followed by incubation under ambient gaseous condition for 28 hrs by LORA; format: functional
Outline: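 Mtb H37Rv is electroporated with pFCA-luxAB and diluted in 7H12 broth to A570 0.03–0.05 (3,000–7,000 RLU per 100 µL). Cells are added to two-fold serial dilutions and held anaerobic (O2 <0.16%; 10% H2, 5% CO2, 85% N2) for 10 days. A 28 h recovery in 5% CO2 air follows, then luminescence is read.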

[2] = system: Mycobacterium tuberculosis; test: Selectivity ratio of MIC for antibacterial activity against non-replicating Mycobacterium tuberculosis H37Rv harboring pFCA-luxAB to MIC100 for antibacterial activity against replicating Mycobacterium tuberculosis H37Rv; format: functional

## C=C[C@]1(C)C[C@@H](OC(=O)CSC(C)(C)CNC(=O)[C@H](N)CC(C)C)[C@]2(C)[C@H](C)CC[C@]3(CC[C@@H](O)[C@H]32)[C@@H](C)[C@@H]1O
[1]
  MIC: 3.46 µg/mL (≈ 5.96 µM)
[2]
  selectivity ratio: 1.13

## C=C[C@]1(C)C[C@@H](OC(=O)CSC(C)(C)CNC(=O)[C@H](N)CC(C)C)[C@]2(C)[C@H](C)CC[C@]3(CCC(=O)[C@H]32)[C@@H](C)[C@@H]1O
[1]
  MIC: 1.98 µg/mL (≈ 3.42 µM)
[2]
  selectivity ratio: 1.27

## CC[C@]1(C)C[C@@H](OC(=O)CSC(C)(C)CNC(=O)[C@H](N)CC(C)C)[C@]2(C)[C@H](C)CC[C@]3(CC[C@@H](O)[C@H]32)[C@@H](C)[C@@H]1O
[1]
  MIC: 1.2 µg/mL (≈ 2.06 µM)
[2]
  selectivity ratio: 1.45

## CC[C@]1(C)C[C@@H](OC(=O)CSC(C)(C)CNC(=O)[C@H](N)CC(C)C)[C@]2(C)[C@H](C)CC[C@]3(CCC(=O)[C@H]32)[C@@H](C)[C@@H]1O
[1]
  MIC: 1.04 µg/mL (≈ 1.79 µM)
[2]
  selectivity ratio: 1.33

## CC[C@@H](CO)NCCN[C@@H](CC)CO [ETHAMBUTOL]
[1]
  MIC: > 100 µg/mL
[2]
  selectivity ratio: >128

## NNC(=O)c1ccncc1 [ISONIAZID]
[1]
  MIC: > 100 µg/mL
[2]
  selectivity ratio: >2500

## CC(=O)NC[C@H]1CN(c2ccc(N3CCOCC3)c(F)c2)C(=O)O1 [LINEZOLID]
[1]
  MIC: 0.63 µg/mL (≈ 1.87 µM)
[2]
  selectivity ratio: 1.05

## C=C[C@]1(C)C[C@@H](OC(=O)CSC(C)(C)CNC(=O)[C@H](N)C(C)C)[C@]2(C)[C@H](C)CC[C@]3(CCC(=O)[C@H]32)[C@@H](C)[C@@H]1O [VALNEMULIN]
[1]
  MIC: 3.56 µg/mL (≈ 6.3 µM)
[2]
  selectivity ratio: 1.14
